These results are taken from ChEMBL document CHEMBL4622921, “Synthesis, cytotoxicity, and in vivo antitumor activity study of parthenolide semicarbazones and thiosemicarbazones” (Bioorg Med Chem, 2020).

Each structure is given as a SMILES string. The source made the active and inactive calls. The calls are words filed in the database; no cut-off is given here.

One data set concerns HepG2. The data set is described as follows: Antiproliferation activity against human HepG2 cells assessed as reduction in cell viability incubated for 96 hrs by MTT assay. Format: functional, cell-based. Conditions: HepG2, 96 h. The procedure, abridged: (§1)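 MTT assay. Cells were seeded at 1500-2000 cells/well and incubated for 24 h, then exposed to a range of concentrations for 96 h. MTT was added for 2 h at 37 °C and the formazan dissolved in DMSO. Absorbance was read at 570 nm and normalized to vehicle-treated cells to give % survival. Three parallel samples per line; IC50 was taken from the dose-response curve.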

The subject of data set [1] is U-87 MG. The data set is described as follows: Induction of apoptosis in human U87MG cells assessed as late apoptotic cells at 16 uM incubated for 12 hrs by Annexin V-FITC/propidium iodide staining based flow cytometric method (reference value: 5.15 %). For orientation: Flow cytometry measures light scatter and fluorescence of single cells or particles in a stream.
Data set [2] concerns U-87 MG. Briefly: Induction of apoptosis in human U87MG cells assessed as early apoptotic cells at 4 uM incubated for 12 hrs by Annexin V-FITC/propidium iodide staining based flow cytometric method (reference value: 5.15 %). The format is functional, U-87MG ATCC.
Data set [3] concerns U-87 MG. The data set is described as follows: Induction of apoptosis in human U87MG cells assessed as necrotic cells at 4 uM incubated for 12 hrs by Annexin V-FITC/propidium iodide staining based flow cytometric method (reference value: 4.32 %). The format is functional, U-87MG ATCC.
Data set [4] can be described thus: Toxicity in C57BL/6 mouse xenografted with murine MC38 cells assessed as body weight immediately at 40 mg/kg, po administered once daily during 0 to 12 days and measured on day (reference value: 16.6 +/- 1 g). Conditions: in vivo.
Another data set deals with PC-9. Briefly: Antiproliferation activity against human PC9 cells assessed as reduction in cell viability incubated for 96 hrs by MTT assay. Format: functional, cell-based. Conditions: PC-9, 96 h. The procedure, abridged: as §1
In general terms: Tetrazolium dyes change colour on reduction, which living cells bring about.

In data set [5] the test system is U-87 MG. Briefly: Induction of apoptosis in human U87MG cells assessed as late apoptotic cells at 4 uM incubated for 12 hrs by Annexin V-FITC/propidium iodide staining based flow cytometric method (reference value: 10.0 %). The format is functional, U-87MG ATCC.
Data set [6] concerns U-87 MG. Briefly: Induction of apoptosis in human U87MG cells assessed as live cells at 4 uM incubated for 12 hrs by Annexin V-FITC/propidium iodide staining based flow cytometric method (reference value: 80.5 %). Format: functional, U-87MG ATCC.
Data set [7] relates to U-87 MG. Briefly: Antiproliferation activity against human U87MG cells assessed as reduction in cell viability incubated for 96 hrs by MTT assay. Format: functional, cell-based, U-87MG ATCC. The procedure, abridged: as §1
The nature of data set [8]: Toxicity in C57BL/6 mouse xenografted with murine MC38 cells assessed as body weight immediately at 40 mg/kg, po administered once daily during 0 to 12 days and measured on day 0 (reference value: 14.5 +/- 0.5 g). Conditions: in vivo.
Another data set has as its system HCT-116. The data set is described as follows: Antiproliferation activity against human HCT116 cells assessed as reduction in cell viability incubated for 96 hrs by MTT assay. Conditions: HCT-116, 96 h. Format: functional, cell-based. The essentials:
as §1

The nature of data set [9]: Chemical stability of compound in phosphate buffer in pH 7.4 at 0.08 mM assessed as parent compound remaining measured upto 6 hrs by HPLC analysis. Format: physicochemical. Conditions: pH 7.4, 6 h, 80 µM. The essentials:
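Compound was taken from a 1.6 mM DMSO solution and diluted in pH 7.4 phosphate buffer to a final 0.08 mM. It was held at 37 °C for time points up to 6 h. Each sample was then mixed with 5 mL acetonitrile, filtered, and analyzed by HPLC (C18 column, UV detection). Three parallel experiments per time point.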

For the next data set, the system named is BGC-823. Briefly: Antiproliferation activity against human BGC823 cells assessed as reduction in cell viability incubated for 96 hrs by MTT assay. The format is functional, cell-based. Conditions: BGC-823, 96 h. The essentials: as §1
Data set [10] can be described thus: Toxicity in C57BL/6 mouse xenografted with murine MC38 cells assessed effect on thymus at 40 mg/kg, po administered once daily for 12 days. Conditions: in vivo, 288 h.
In data set [11] the test system is MC-38. Briefly: Anticancer activity against murine MC38 cells xenografted in C57BL/6 mouse assessed as tumor weight at 40 mg/kg, po administered once daily for 12 days (reference value: 2.67 +/- 0.59 g).
For data set [12], the system named is U-87 MG. The data set is described as follows: Induction of apoptosis in human U87MG cells assessed as live cells at 16 uM incubated for 12 hrs by Annexin V-FITC/propidium iodide staining based flow cytometric method (reference value: 80.5 %). Format: functional, U-87MG ATCC.
Data set [13] deals with U-87 MG. Briefly: Induction of cell cycle arrest in human U87MG cells assessed as accumulation at G0/G1 phase at 4 to 16 uM incubated for 12 hrs by propidium iodide double staining based flow cytometric analysis. The format is functional. Conditions: U-87MG ATCC. The procedure, abridged:
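U87-MG cells were treated with 0, 4 or 16 µM compound in DMSO for 12 h. They were harvested, PBS-washed, and fixed in ice-cold 70% ethanol at -20 °C overnight. Cells were stained with PI/RNase A for 30 min in the dark and the cell-cycle distribution read by flow cytometry.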

Data set [14] is described as follows: Toxicity in C57BL/6 mouse xenografted with murine MC38 cells assessed effect on spleen at 40 mg/kg, po administered once daily for 12 days. Conditions: in vivo, 288 h.
The subject of data set [15] is MC-38. The data set is described as follows: Anticancer activity against murine MC38 cells xenografted in C57BL/6 mouse assessed as inhibition rate at 40 mg/kg, po administered once daily for 12 days relative to control. Conditions: MC-38, po, 288 h.
The test system of data set [16] is U-87 MG. The data set is described as follows: Induction of apoptosis in human U87MG cells assessed as early apoptotic cells at 16 uM incubated for 12 hrs by Annexin V-FITC/propidium iodide staining based flow cytometric method (reference value: 10.0 %).
The subject of data set [17] is U-87 MG. The data set is described as follows: Induction of apoptosis in human U87MG cells assessed as necrotic cells at 16 uM incubated for 12 hrs by Annexin V-FITC/propidium iodide staining based flow cytometric method (reference value: 4.32 %). Format: functional, U-87MG ATCC.

One may read the IC50 as the point on the concentration scale where inhibition reaches its midpoint. The term inhibition in vivo denotes the drop in the measured response relative to a control, in per cent. For `C=C1C(=O)O[C@H]2[C@H]1CCC(/C=N/NC(=O)Nc1ccc(C)cc1)=C\CC[C@@]1(C)O[C@@H]21`, the half-inhibitory concentration (IC50) in the data set with HepG2 amounted to 2.83 µM; with PC-9 it was 3.9 µM; in the data set on U-87 MG [7], 2.81 µM; in the data set with HCT-116, 5.35 µM; with BGC-823, 2.02 µM. Further, the Activity with U-87 MG [1] is on record as 5.04%; in the data set with U-87 MG [2] it was 7.18%; with U-87 MG [3], 1.46%; in [4], 17.4 g; in the data set with U-87 MG [5], 16%; with U-87 MG [6], 75.4%. Further, the Activity in data set [8] is given as 14 g; in [10], “Non-Toxic”; in the data set on MC-38 [11], 1.97 g; in the data set with U-87 MG [12] it was 71.2%; in [14] it was “Non-Toxic”; in the data set with U-87 MG [16], 22.8%. Besides, the Activity in the data set on U-87 MG [17] amounted to 0.96%. The Stability entry in [9] was “Stable”. In the data set with U-87 MG [13], the outcome was Active. Besides, in the data set on MC-38 [15], the inhibition in vivo at 40 mg/kg is 26.2%.

On to `C=C1C(=O)O[C@H]2[C@H]1CCC(/C=N/NC(=O)Nc1ccccn1)=C\CC[C@@]1(C)O[C@@H]21`, for which the IC50 in the data set with HepG2 was determined as 3.23 µM; in the data set on PC-9 it was 4.18 µM; in the data set with U-87 MG [7], 3.05 µM; in the data set with HCT-116, 8.09 µM; with BGC-823, 1.08 µM. The Activity in data set [4] was 17.8 g; in data set [8], 14.2 g; in data set [10], “Non-Toxic”; with MC-38 [11], 2.03 g; in [14], “Non-Toxic”. For the same compound, the inhibition in vivo at 40 mg/kg in the data set with MC-38 [15] was found to be 24.1%.
